Screening results as filed in PubChem BioAssay.
FN deposition inh: fibronectin deposition inhibition; AH1F fibroblasts, Alexa488-fibronectin deposition fluorescence, overnight; inhibition, % at 12.6 µM; actives 0.086% (n = 350,000);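 active means mean inhibition across replicates of 30% or more, regardless of how many single replicates reach that level; inconclusive means mean under 30% yet at least half of replicates reach 30%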;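 further: positive control wells lacked labelled fibronectin entirely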
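Measured by – fluorescence 485/525 nm · System – AH1F fibroblast monolayer, labelled fibronectin deposition · Amount – 10000 cells per well · Buffer or medium – serum-reduced DMEM (2% serum) · Doses – single dose, pinned · Also added – fluorescent fibronectin at 24 nM final · Schedule – 1 h cell attachment, overnight exposure to compound and label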
PGC1a acetyl inh: lowers PGC1a acetylation signal in U2OS cells. inhibition, % at 15.6 µM. AID 651687. actives 0.17% (n = 350,000). AlphaScreen anti-acetyl-lysine; with virally co-expressed GCN5 acetyltransferase;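 active means every replicate shows inhibition of at least 40%; inconclusive means mean inhibition at least 40% but some replicate below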;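 further: 0% = neutral control wells and 100% = positive control wells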
CFTR F508del cor: correctors of CFTR F508del function in bronchial epithelial cells | actives 0.36% (n = 350,000) | CFBE cells, YFP halide quenching; stimulated with forskolin plus potentiator P3; % fluorescence drop versus neutral controls | activity (quench increase), % at 7.58 µM;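 active means mean added fluorescence quench of at least 8% versus neutral control, with both replicates also reaching 8%; inconclusive means only one of the mean or replicate conditions met; inactive means mean below 8% and not both replicates reaching 8%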;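 further: cells transiently co-express mutant CFTR-F508del with the halide-sensitive YFP; corrector assay measuring rescue of mutant channel to the surface after 24 h compound exposure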
Cneo AK release: causes C. neoformans cell lysis; adenylate kinase release luminescence, 4 h; normalised: neutral wells 0, clomiphene wells 100; lysis activity, % at 15 µM; actives 0.2% (n = 360,000); AID 651654;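 active means mean lysis activity across replicates of at least 80%, whatever share of replicates individually reach that level; inactive means mean lysis activity below 80%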
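Material – Cryptococcus neoformans yeast cells · Quantity – 5 × 10^6 yeast cells/mL · Buffer or medium – YPD medium · Compound – single dose · Timing – 4 h static compound exposure, 37 °C, read 1 h post-reagent · Signal – adenylate kinase release luminescence · Read-out basis – lysis from increased AK signal · Benchmarks – Clomiphene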
Xi reactivation: reactivates the inactive X chromosome in mouse fibroblasts. XiGFP mouse fibroblasts, % GFP-positive cells imaging, 3 d; cells co-treated with 5-aza-dC sensitizer; scaled so ellipticine positive control = 100%. activation, % at 7.58 µM. actives 0.055% (n = 360,000). AID 743238;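 active means mean normalized replicate activation at least 10% and every replicate at or above 10%; inconclusive means only one of the two criteria met; inactive means mean below 10% and not all replicates reach 10%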;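 further: 0% = median of on-plate neutral control wells and 100% = ellipticine 6 µM median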
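Schedule: 3 d treatment, 15 min room-temperature fixation; system: 68-5-11 XiGFP fibroblast line; buffer or medium: DMEM plus 5-aza-dC sensitizer; control set: ellipticine 6 µM positive control; compound: one concentration, pinned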
DENV2 CPE rescue: protects cells from dengue virus 2 cytopathic effect; DENV2-infected cells, cytopathic effect rescue, plate reader; CPE inhibition, % at 9.99 µM; actives 1.7% (n = 350,000); AID 651640; in the data active means CPE inhibition above about 20%, passing the limit was not always enough; inconclusive means no clear call, values can overlap the other calls; tested in BHK-21 cells;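 further: 0% = median of neutral control wells and 100% = median of positive control wells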
An asterisk follows results filed as active. A selection: hits, their analogues and other compounds. The true share with any hit is near 1.9%.

How did C[C@@H]1CN([C@H](C)CO)C(=O)Cc2cc(NC(=O)Nc3cccc4ccccc34)ccc2O[C@H]1CN(C)Cc1ccc(C(F)(F)F)cc1 do in these assays?
PGC1a acetyl inh: -1; CFTR F508del cor: 2; Cneo AK release: 0; Xi reactivation: -1; DENV2 CPE rescue: -8

Results for C[C@H]1CN([C@@H](C)CO)C(=O)c2cccc(NS(=O)(=O)c3ccc(Cl)cc3)c2O[C@H]1CN(C)Cc1ccncc1 ?
PGC1a acetyl inh: -1; CFTR F508del cor: -1; Cneo AK release: -3; Xi reactivation: 0

Results for COc1ccc2c3c([nH]c2c1)[C@@H](CO)N(Cc1ccccc1)CC31CCN(S(C)(=O)=O)CC1 ?
PGC1a acetyl inh: -10; CFTR F508del cor: -2; Xi reactivation: 0; DENV2 CPE rescue: -3

Results for C[C@H]1CCCCO[C@@H](CN(C)C(=O)c2ccncc2)[C@@H](C)CN([C@@H](C)CO)C(=O)c2cc(NC(=O)NC3CCCCC3)ccc2O1 ?
PGC1a acetyl inh: 14; CFTR F508del cor: -1; Cneo AK release: -12; Xi reactivation: 0; DENV2 CPE rescue: 21*

What do the screens show for `CS(=O)(=O)N1CCCCN2[C@H](CO)[C@H](c3ccc(C#Cc4ccccn4)cc3)[C@@H]2C1`?
PGC1a acetyl inh: 14; CFTR F508del cor: 0; Cneo AK release: -1; Xi reactivation: 0; DENV2 CPE rescue: 33*

What do the screens show for `CCOC1=C/C(=C/c2c(N)n3nc(S(=O)(=O)CC)sc3nc2=O)C=CC1=O`?
FN deposition inh: 8; CFTR F508del cor: 9.9*; Xi reactivation: 0; DENV2 CPE rescue: -1

How did OC(CSc1nc(-c2ccccc2)c(-c2ccccc2)o1)CC(O)c1ccccc1 (configuration not stated) do in these assays?
PGC1a acetyl inh: 5; CFTR F508del cor: 0; Cneo AK release: -7; DENV2 CPE rescue: 30*

How did C[C@@H]1CN([C@@H](C)CO)C(=O)c2cccc(NC(=O)C3CCOCC3)c2O[C@H]1CN(C)C(=O)Nc1ccc2c(c1)OCO2 do in these assays?
FN deposition inh: 0; PGC1a acetyl inh: 5; CFTR F508del cor: -1; Cneo AK release: -8; Xi reactivation: 0; DENV2 CPE rescue: 5

What do the screens show for `COc1ccc(OC)c(S(=O)(=O)NC(=O)C2(C)CCN2C(=O)c2ccco2)c1` (configuration not stated)?
FN deposition inh: 8; PGC1a acetyl inh: -6; CFTR F508del cor: 3; Cneo AK release: 1; Xi reactivation: 0; DENV2 CPE rescue: 9

Results for CN1C(=O)C(c2cn(C)c3ccccc23)(c2cn(C)c3ccccc23)c2cc(F)ccc21 ?
FN deposition inh: -1; CFTR F508del cor: -1; Xi reactivation: 0; DENV2 CPE rescue: 30*

Results for CC(=O)N(c1ccccc1C)C1CCCC1 ?
FN deposition inh: -1; PGC1a acetyl inh: -5; CFTR F508del cor: -3; Cneo AK release: 0; Xi reactivation: 0; DENV2 CPE rescue: -5

Results for CN(C)C(=O)[C@H]1[C@H](CO)[C@H]2Cn3c(ccc(/C=C/c4ccccc4)c3=O)[C@H]2N1CC1CC1 ?
PGC1a acetyl inh: -4; CFTR F508del cor: 1; Xi reactivation: 0; DENV2 CPE rescue: 8

How did CC(=O)N(C)C[C@@H]1Oc2ncc(/C=C/c3ccccc3)cc2C(=O)N([C@H](C)CO)C[C@H]1C do in these assays?
FN deposition inh: 8; PGC1a acetyl inh: 3; CFTR F508del cor: 4; Cneo AK release: 1; Xi reactivation: 0; DENV2 CPE rescue: inconclusive

How did COc1ccc(-c2nc(NCCCN(C)C)c3ccccc3n2)cc1 do in these assays?
FN deposition inh: -1; PGC1a acetyl inh: -10; CFTR F508del cor: 5; Cneo AK release: 0; Xi reactivation: 0; DENV2 CPE rescue: 30*

How did CCOC(=O)C1CCCN(c2c(N3CCOCC3)c(=O)c2=O)C1 (configuration not stated) do in these assays?
FN deposition inh: -8; PGC1a acetyl inh: -3; CFTR F508del cor: -1; Cneo AK release: -1; Xi reactivation: 0; DENV2 CPE rescue: 46*

Results for CCCCOc1ccc(C(C)NC(=O)C2CCCN(S(=O)(=O)CCC)C2)cc1 (configuration not stated) ?
FN deposition inh: 33*; Cneo AK release: 1; Xi reactivation: 0

How did N#C[C@H]1[C@H](c2ccccc2C2=CCCCC2)[C@@H](CO)N1C(=O)NC1CCCC1 do in these assays?
FN deposition inh: 2; PGC1a acetyl inh: -1; CFTR F508del cor: -3; Xi reactivation: 0; DENV2 CPE rescue: -12

How did Cc1ccc(C)c(S(=O)(=O)N(C(=O)c2ccncc2)c2ccc(OC(=O)c3ccncc3)cc2)c1 do in these assays?
FN deposition inh: 12; PGC1a acetyl inh: 44*; CFTR F508del cor: 1; Xi reactivation: 0; DENV2 CPE rescue: -1

Results for C[C@H](CO)N1C[C@H](C)[C@H](CN(C)S(C)(=O)=O)Oc2ccc(NC(=O)Cc3cn(C)c4ccccc34)cc2C1=O ?
PGC1a acetyl inh: -1; CFTR F508del cor: 3; Cneo AK release: 50; Xi reactivation: 0; DENV2 CPE rescue: 19

Results for C[C@@H]1CCCCO[C@H](CN(C)Cc2ccc(Cl)c(Cl)c2)[C@@H](C)CN([C@@H](C)CO)C(=O)c2cc(NC(=O)C3CCCCC3)ccc2O1 ?
PGC1a acetyl inh: -17; CFTR F508del cor: 3; Cneo AK release: 1; Xi reactivation: 0; DENV2 CPE rescue: -2

How did Cc1noc(C)c1NC(=O)Nc1ccc2c(c1)C(=O)N([C@@H](C)CO)C[C@H](C)[C@@H](CN(C)Cc1ccc(Cl)c(Cl)c1)OCCCC[C@H](C)O2 do in these assays?
PGC1a acetyl inh: -4; CFTR F508del cor: 1; Cneo AK release: -1; Xi reactivation: 0; DENV2 CPE rescue: 27*

Results for C=CC[C@@H](CC(=O)N[C@@H](CO)Cc1ccccc1)C(=O)N[C@H](COC(=O)[C@@H](CC=C)Cc1ccc(F)cc1)C(C)(C)C ?
FN deposition inh: -1; CFTR F508del cor: 1; Cneo AK release: 5; Xi reactivation: 0; DENV2 CPE rescue: 1

What do the screens show for `O=C(NCc1ccccc1)C(c1ccc(C(F)(F)F)cc1)n1c(=O)c(-c2cc3ccccc3[nH]2)nc2ccccc21` (configuration not stated)?
FN deposition inh: -1; CFTR F508del cor: 2; Xi reactivation: 0; DENV2 CPE rescue: 38*
